Assay results from the RNAGym collection of RNA variant scans (doi:10.1002/anie.201605470).

B1: Osa-1-4 twister ribozyme (parent)
chain: CCGCCUAACACUGCCAAUGCCGGUCCCAAGCCCGGAUAAAAGUGGAGGGGGCGG

Variants of: B1
Assay: self-cleavage, relative activity (ratio to wild type); higher = more cleavage; co-transcriptional
Procedure, shortened: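 A DNA template encoding a 54-nucleotide twister ribozyme from Oryza sativa was made so that each of the 48 positions downstream of the cleavage site carried 97 % wild-type base and 1 % of each other base. Transcription in vitro ran for 2 h at 37 °C, during which the ribozyme could cleave itself. Reverse transcription used a template-switching oligonucleotide, and the products were PCR-amplified and deep-sequenced. Each read was scored as cleaved or uncleaved by whether upstream sequence was present, and relative activity is the fraction cleaved normalised to wild type.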

| Variant | self-cleavage |
| --- | --- |
| G47C U37G | 0.21 |
| G47C U37C | 0.15 |
| G47C U37A | 0.09 |
| G47U | 0.42 |
| G48C G50U | 0.1 |
| G48C G50A | 0.3 |
| G48C G50C | 0.1 |
| G48A G49C | 0.03 |
| G48A G49A | 0.05 |
| G48A G49U | 0.04 |
| G48U G54A | 0.11 |
| G48U G54C | 0.1 |
| G48U G54U | 0.34 |
| G47U G54C | 0.32 |
| G47U G54A | 0.28 |
| G47U G54U | 0.46 |
| G48U G50U | 0.07 |
| G48U G50A | 0.21 |
| G48U G50C | 0.07 |
| G48A G53U | 0.09 |
| G48A G53C | 0.07 |
| G48A G53A | 0.11 |
| G48A G51U | 0.05 |
| G48A G51A | 0.1 |

| Variant | self-cleavage |
| --- | --- |
| G48A G51C | 0.04 |
| G48U G49A | 0.04 |
| G48U G49U | 0.05 |
| G48U G49C | 0.03 |
| G48A U37A | 0.06 |
| G48A U37C | 0.11 |
| G48A U37G | 0.16 |
| G47C G54A | 0.14 |
| G47C G54C | 0.13 |
| G47C G54U | 0.24 |
| G49A G50C | 0.22 |
| G49A G50A | 0.27 |
| G49A G50U | 0.23 |
| G48U | 0.1 |
| G48A | 0.14 |
| G48C | 0.12 |
| G47C U24A | 0.03 |
| G47C U24G | 0.01 |
| G47C U24C | 0.04 |
| G48C U37G | 0.16 |
| G48C U37C | 0.1 |
| G48C U37A | 0.08 |
| G47C U12G | 0.06 |
| G47C U12A | 0.06 |

| Variant | self-cleavage |
| --- | --- |
| G47C U12C | 0.05 |
| G48U G53A | 0.1 |
| G48U G53U | 0.08 |
| G48U G53C | 0.06 |
| G47C U43A | 0.1 |
| G47C U43C | 0.08 |
| G47C U43G | 0.07 |
| G47U G50U | 0.1 |
| G47U G50C | 0.07 |
| G47U G50A | 0.19 |
| G47U U37C | 0.37 |
| G47U U37A | 0.23 |
| G47U U37G | 0.51 |
| G48U G51U | 0.07 |
| G48U G51A | 0.11 |
| G48U G51C | 0.04 |
| G48C G54U | 0.2 |
| G48C G54C | 0.1 |
| G48C G54A | 0.11 |
| G48A U43G | 0.06 |
| G48A U43C | 0.06 |
| G48A U43A | 0.06 |
| G49A G53C | 0.05 |
| G49A G53U | 0.09 |

| Variant | self-cleavage |
| --- | --- |
| G49A G53A | 0.11 |
| G47U G48U | 0.05 |
| G47U G48C | 0.05 |
| G47U G48A | 0.04 |
| G48C G51A | 0.11 |
| G48C G51U | 0.06 |
| G48C G51C | 0.04 |
| G47U U12A | 0.07 |
| G47U U12C | 0.07 |
| G47U U12G | 0.05 |
| G49A U12A | 0.08 |
| G49A U12C | 0.05 |
| G49A U12G | 0.06 |
| G48A G50C | 0.09 |
| G48A G50U | 0.09 |
| G48A G50A | 0.16 |
| G47U G53A | 0.18 |
| G47U G53U | 0.1 |
| G47U G53C | 0.06 |
| G47U U18G | 0.57 |
| G47U U18C | 0.24 |
| G47U U18A | 0.28 |
| G47C U18C | 0.1 |
| G47C U18A | 0.12 |

| Variant | self-cleavage |
| --- | --- |
| G47C U18G | 0.24 |
| G48A U18A | 0.09 |
| G48A U18C | 0.1 |
| G48A U18G | 0.13 |
| G47U U24G | 0.02 |
| G47U U24C | 0.03 |
| G47U U24A | 0.05 |
| G48U U43C | 0.05 |
| G48U U43A | 0.05 |
| G48U U43G | 0.04 |
| G49A G54A | 0.15 |
| G49A G54C | 0.11 |
| G49A G54U | 0.39 |
| G48U U12C | 0.04 |
| G48U U12G | 0.05 |
| G48U U12A | 0.07 |
| G48A G54C | 0.15 |
| G48A G54U | 0.37 |
| G48A G54A | 0.15 |
| G48C U18A | 0.09 |
| G48C U18G | 0.1 |
| G48C U18C | 0.1 |
| G47U G49C | 0.04 |
| G47U G49U | 0.05 |

| Variant | self-cleavage |
| --- | --- |
| G47U G49A | 0.05 |
| G48U U18C | 0.08 |
| G48U U18A | 0.07 |
| G48U U18G | 0.13 |
| G48C U43A | 0.08 |
| G48C U43G | 0.07 |
| G48C U43C | 0.07 |
| G48A U12G | 0.04 |
| G48A U12A | 0.07 |
| G48A U12C | 0.04 |
| G48C U12A | 0.07 |
| G48C U12C | 0.05 |
| G48C U12G | 0.07 |
| G49A G51C | 0.09 |
| G49A G51A | 0.33 |
| G49A G51U | 0.15 |
| G49A U18A | 0.16 |
| G49A U18G | 0.29 |
| G49A U18C | 0.16 |
| G47U G51A | 0.09 |
| G47U G51U | 0.08 |
| G47U G51C | 0.05 |
| G48U U37G | 0.11 |
| G48U U37C | 0.09 |

| Variant | self-cleavage |
| --- | --- |
| G48U U37A | 0.05 |
| G48C G53A | 0.09 |
| G48C G53U | 0.07 |
| G48C G53C | 0.05 |
| G48C G49A | 0.05 |
| G48C G49U | 0.04 |
| G48C G49C | 0.07 |
| G49A U24G | 0.01 |
| G49A U24A | 0.05 |
| G49A U24C | 0.05 |
| G48U U24G | 0.01 |
| G48U U24C | 0.03 |
| G48U U24A | 0.03 |
| G49A | 0.26 |
| G48A U24C | 0.04 |
| G48A U24A | 0.05 |
| G48A U24G | 0.01 |
| G47U U43G | 0.07 |
| G47U U43C | 0.08 |
| G47U U43A | 0.1 |
| G48C U24A | 0.04 |
| G48C U24C | 0.04 |
| G48C U24G | 0.01 |
